Holding throughout (type): functional
For assay [1], the system named is Candida albicans. The experiment in a line: Antifungal activity against Candida albicans MY1055 after 48 hrs in presence of 10% bovine serum albumin. Particulars: MY1055, 48 h. Summed up:
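Microtiter broth dilution MIC in Synthetic Complete medium with 10% bovine serum albumin added. Log-phase inoculum set by A600 to an absorbance of 0.0014. Titration started at 256 µg/mL. Cells grown 48 h and endpoints read visually.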

In a further assay the test system is Cryptococcus neoformans. Nature of the assay: Antifungal activity against Cryptococcus neoformans MY2062 after 48 hrs. Summed up: (§1)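 Broth microdilution MIC in microtiter format. Organisms grown in Synthetic Complete defined medium. Log-phase cells adjusted by A600 to an initial inoculum absorbance of 0.0014. […] Growth inhibition scored at 24 and 48 h, with visual endpoints.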

The next assay deals with Saccharomyces cerevisiae. The experiment in a line: Antifungal activity against Saccharomyces cerevisiae MY2214 after 48 hrs. Summed up:
as §1

A further assay concerns Aspergillus fumigatus. The experiment in a line: Antifungal activity against Aspergillus fumigatus MF5668 after 48 hrs. In short, it runs like this:
as §1

In assay [2] the test system is Candida albicans. Nature of the assay: Antifungal activity against Candida albicans MY1055 after 48 hrs. The following applies: MY1055, 48 h. Summed up:
as §1

In brackets after ≈: the same amount, converted by molar mass.

What is called MIC is the smallest concentration in the dilution series that meets the test's criterion for growth inhibition.

In the case of `C[C@@H]1[C@H](O)[C@@H](C)/C=C/C=C/C=C/C=C/C=C/C=C/C=C/[C@H](O[C@@H]2O[C@H](C)[C@@H](O)[C@H](N)[C@@H]2O)C[C@@H]2O[C@](O)(C[C@@H](O)C[C@@H](O)[C@H](O)CC[C@@H](O)C[C@@H](O)CC(=O)O[C@H]1C)C[C@H](O)[C@H]2C(=O)O` [AMPHOTERICIN B], the MIC was determined as 0.25 µg/mL with Candida albicans [1]; 0.25 µg/mL (≈ 0.271 µM) with Cryptococcus neoformans; 0.25 µg/mL (≈ 0.271 µM) against Saccharomyces cerevisiae; 1 µg/mL (≈ 1.08 µM) in the assay with Aspergillus fumigatus; 0.5 µg/mL (≈ 0.541 µM) against Candida albicans [2].
Take `CC(=O)O[C@@H]1C[C@]2(CO)[C@H]3CCC4=C5C(=O)CC6[C@H](C)CO[C@@H](O)C56CC[C@@]4(C)[C@]3(C)CC[C@H]2C(C)(C)[C@H]1O[C@@H]1O[C@H](CO)[C@@H](O)[C@H](O)[C@H]1O` (stereo not given in full) [HYALODENDROSIDE A]: the MIC is 128 µg/mL in the assay on Candida albicans [1]; greater than 256 µg/mL with Cryptococcus neoformans; 128 µg/mL (≈ 181 µM) in the assay on Saccharomyces cerevisiae; greater than 256 µg/mL with Aspergillus fumigatus; 128 µg/mL (≈ 181 µM) against Candida albicans [2].
With `CC(=O)O[C@@H]1C[C@]2(CO)[C@H]3CCC4=C5C(=O)C[C@@H](C(C)C)[C@@]5(C)CC[C@@]4(C)[C@]3(C)CC[C@H]2C(C)(C)[C@H]1O[C@@H]1O[C@H](CO)[C@@H](O)[C@H](O)[C@H]1O` [HYALODENDROSIDE B], the MIC in the assay on Candida albicans [1] worked out at 128 µg/mL; with Cryptococcus neoformans it was 4 µg/mL (≈ 5.91 µM); against Saccharomyces cerevisiae it was 32 µg/mL (≈ 47.3 µM); in the assay with Aspergillus fumigatus, 64 µg/mL (≈ 94.6 µM); with Candida albicans [2], 16 µg/mL (≈ 23.6 µM).

For the origin of these results see ChEMBL document CHEMBL1155660, “Hyalodendrosides A and B, antifungal triterpenoid glycosides from a lignicolous hyphomycete, Hyalodendron species” (2000).
